# Measurements reported in paper PMC9685603 (ACS Omega, 2022).
# “Also recorded” adds a separate entry of the source.
# Tested on: HEK 293 cells
# Experiment: MTT cell viability
# Assay type: cell-based, human
# Conditions: MTT assay, 48 h, studied concentration range 100–0.01 μM
# In short: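 Seeding in DMEM with 10% FBS was 8000 cells/well for MCF-7 and MDA-MB-468 and 5000 cells/well for HEK 293. Cells were held 24 h at 37 °C, 5% CO2, humidified, then exposed to test compounds at varied concentrations for 48 h. MTT reagent (5 mg/mL) was added for 2–4 h and formazan dissolved in DMSO. Absorbance was read at 570/690 nm and % survival calculated.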
structure (smiles),measurement,value
"O=S(=O)(NN=Cc1cn(CCN2CCOCC2)c2ccccc12)c1ccc(Cl)cc1 [Compound 5f, 4-Chloro-N′-((1-(2-morpholinoethyl)-1H-indol-3-yl)methylene)benzenesulfonohydrazide]",toxicity against HEK 293 noncancerous cells,biocompatible; also recorded: nontoxic
